Assay results taken from ChEMBL document CHEMBL1687785, “ampG gene of Pseudomonas aeruginosa and its role in β-lactamase expression” (2010).
Values after ≈ are worked out from the molar mass of the structure shown.

Tests used:
Format in all cases: functional
Pseudomonas aeruginosa [1] = assay: Antimicrobial activity against Pseudomonas aeruginosa isolate 14 obtained from cystic fibrosis patients after 16 to 20 hrs by broth microdilution method
How it was run: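 CLSI broth microdilution: 2-fold serial antibiotic dilutions in Mueller-Hinton broth, inoculated with about 10^4 cells per 100 μl from starter cultures grown to OD600 0.5. MIC is the lowest concentration preventing growth after 16-20 h at 37°C. Triplicate.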

Pseudomonas aeruginosa [2] = assay: Antimicrobial activity against ampGh1 deficient Pseudomonas aeruginosa PAO1 after 16 to 20 hrs by broth microdilution method
How it was run: (§1)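 CLSI broth microdilution in Mueller-Hinton broth, serial 2-fold antibiotic dilutions. Inoculum about 10^4 cells per well, taken from starter cultures grown to OD600 0.5. MIC was the lowest antibiotic concentration preventing growth after 16 to 20 h at 37°C. Each MIC was determined in triplicate.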

Pseudomonas aeruginosa [3] = assay: Antimicrobial activity against ampG deficient Pseudomonas aeruginosa PAO1 after 16 to 20 hrs by broth microdilution method in presence of 120 uM carbonyl cyanide m-chlorophenyl-hydrazone
How it was run: (§2)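 CLSI broth microdilution in Mueller-Hinton broth with serial antibiotic dilutions. CCCP was added from a 10 mM DMSO stock to 120 μM final, then the bacterial culture was added as inoculum (about 10^4 cells from OD600 0.5 starter cultures). MIC was the lowest concentration preventing growth after 16 to 20 h at 37°C, run in triplicate.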

Pseudomonas aeruginosa [4] = assay: Antimicrobial activity against Pseudomonas aeruginosa isolate 9 obtained from cystic fibrosis patients after 16 to 20 hrs by broth microdilution method; how it was run: as §1
Pseudomonas aeruginosa [5] = assay: Antimicrobial activity against Pseudomonas aeruginosa isolate 7 obtained from cystic fibrosis patients after 16 to 20 hrs by broth microdilution method; how it was run: as §1
Pseudomonas aeruginosa [6] = assay: Antimicrobial activity against ampD, ampDh2, ampDh3 and ampG deficient Pseudomonas aeruginosa PAO1 harboring pZY0901 conferring resistance to gentamycin after 16 to 20 hrs by broth microdilution method in presence of 120 uM carbonyl cyanide m-chlorophenyl-hydrazone; how it was run: as §2
Pseudomonas aeruginosa [7] = assay: Antimicrobial activity against Pseudomonas aeruginosa isolate 8 obtained from cystic fibrosis patients after 16 to 20 hrs by broth microdilution method; how it was run: as §1
Pseudomonas aeruginosa [8] = assay: Antimicrobial activity against ampGh1 deficient Pseudomonas aeruginosa PAK after 16 to 20 hrs by broth microdilution method in presence of 120 uM carbonyl cyanide m-chlorophenyl-hydrazone; how it was run: as §2
Pseudomonas aeruginosa [9] = assay: Antimicrobial activity against Pseudomonas aeruginosa isolate 17 obtained from cystic fibrosis patients after 16 to 20 hrs by broth microdilution method in presence of 120 uM carbonyl cyanide m-chlorophenyl-hydrazone; how it was run: as §2
Escherichia coli = assay: Antimicrobial activity against kanamycin resistant Escherichia coli SNO301-1 harboring pEC1C carrying ampC, ampR from Enterobacter cloacae after 16 to 20 hrs by broth microdilution method
How it was run: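 CLSI broth microdilution: serial 2-fold β-lactam dilutions in Mueller-Hinton broth, inoculum about 10^4 cells from starter cultures at OD600 0.5; MIC read as lowest concentration preventing growth after 16 to 20 h at 37°C; triplicate determinations.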

Question: For `CC1(C)S[C@@H]2[C@H](NC(=O)[C@H](N)c3ccccc3)C(=O)N2[C@H]1C(=O)O` [AMPICILLIN], which MIC (Pseudomonas aeruginosa [1]) is on record?
Answer: 512 µg/mL (≈ 1470 µM)

Question: And the MIC (Pseudomonas aeruginosa [2])?
Answer: 256 µg/mL (≈ 733 µM)

Question: And the MIC (Pseudomonas aeruginosa [3])?
Answer: 32 µg/mL

Question: And the MIC (Pseudomonas aeruginosa [4])?
Answer: 512 µg/mL (≈ 1470 µM)

Question: What about the MIC (Pseudomonas aeruginosa [5]) of the same compound?
Answer: 256 µg/mL (≈ 733 µM)

Question: What about the MIC (Pseudomonas aeruginosa [6]) of the same compound?
Answer: 32 µg/mL

Question: What about the MIC (Pseudomonas aeruginosa [7]) of the same compound?
Answer: 256 µg/mL (≈ 733 µM)

Question: What about the MIC (Pseudomonas aeruginosa [8]) of the same compound?
Answer: 256 µg/mL

Question: And the MIC (Pseudomonas aeruginosa [9])?
Answer: 8 µg/mL

Question: What about the MIC (Escherichia coli) of the same compound?
Answer: 1020 µg/mL (≈ 2930 µM)
